“And” between values parts separate entries of the source, which are not always exact repeats. Equal values may be shown once.
Columns and labels:
[1] = organism: Oryctolagus cuniculus; experiment: In vitro insulin release was stimulated by the compound at a concentration of 0.003 mmol/L in rabbit pancreas; format: functional
In short: (§1)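 Eight rabbit pancreas pieces, pooled from four rabbits per experiment, were incubated in bicarbonate-buffered medium containing 0.6 g/L glucose. Insulin per flask with compound was divided by basal release, taken as the mean of two preceding 20-min periods without compound. Results are mean ± SEM over n experiments.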

[2] = organism: Oryctolagus cuniculus; experiment: In vitro insulin release was stimulated by the compound at a concentration of 0.01 mmol/L in rabbit pancreas; format: functional; in short: as §1
[3] = organism: Oryctolagus cuniculus; experiment: In vitro insulin release was stimulated by the compound at a concentration of 0.1 mmol/L in rabbit pancreas; format: functional; in short: as §1
[4] = organism: Oryctolagus cuniculus; experiment: In vitro insulin release was stimulated by the compound at a concentration of 0.9 mmol/L in rabbit pancreas; format: functional; in short: as §1
[5] = organism: Rattus norvegicus; experiment: In vitro inhibition of glucose oxidation by the compound in isolated rat fat cells; format: functional, cell-based
In short: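 Epididymal fat cells from five young rats (140–160 g) were isolated by collagenase digestion. They were incubated with D-[1-14C]glucose (40 nCi/flask, 0.1 g glucose/L) across a range of compound concentrations. IC50 was read graphically from % inhibition vs log concentration, reported as mean ± SEM over n experiments.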

[6] = test system: Rattus norvegicus; experiment: In vivo increase of plasma insulin in normal rats at a hypoglycemic dose of 0.17 mmol/kg.; format: functional, organism-based
[7] = test system: Rattus norvegicus; experiment: Blood glucose determined in normal rats at a hypoglycemic dose of 0.17 mmol/kg.
[8] = organism: Oryctolagus cuniculus; experiment: In vitro insulin release was stimulated by the compound at a concentration of 0.03 mmol/L in rabbit pancreas; format: functional; in short: as §1
[9] = organism: Oryctolagus cuniculus; experiment: In vitro insulin release was stimulated by the compound at a concentration of 0.1 mmol/L; format: functional; in short: as §1
[10] = organism: Oryctolagus cuniculus; experiment: In vitro insulin release was stimulated by the compound at a concentration of 0.3 mmol/L in rabbit pancreas; format: functional; in short: as §1
[11] = test system: Rattus norvegicus; experiment: […] in normal rats at a hypoglycemic dose of 0.024 mmol/kg.; format: functional
[12] = test system: Rattus norvegicus; experiment: […] in normal rats at a hypoglycemic dose of 0.072 mmol/kg.; format: functional
[13] = test system: Rattus norvegicus; experiment: Percent change in blood glucose in normal rats at a hypoglycemic dose of 0.072 mmol/kg against control; format: functional
In short: (§2)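 Female rats (175–195 g) were fasted 6–9 h and given compound orally as a suspension in 0.5% (w/v) methylcellulose (5 mL/kg). Blood glucose was measured enzymatically 45 min after dosing. Values are mean ± SEM, expressed as percent change against the control group.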

[14] = test system: Rattus norvegicus; experiment: Percent change in blood glucose in normal rats at a hypoglycemic dose of 0.008 mmol/kg against control; format: functional; in short: as §2
[15] = test system: Rattus norvegicus; experiment: Percent change in blood glucose in normal rats at a hypoglycemic dose of 0.008 mmol/kg. against control; format: functional; settings: in the assay text read “plasma insulin” for “blood glucose”
[16] = test system: Rattus norvegicus; experiment: […] in normal rats at a hypoglycemic dose of 0.008 mmol/kg.; format: functional
[17] = test system: Rattus norvegicus; experiment: In vivo increase of plasma insulin in normal rats at a hypoglycemic dose of 0.008 mmol/kg.; format: functional, organism-based
[18] = test system: Rattus norvegicus; experiment: In vivo increase of plasma insulin in normal rats at a hypoglycemic dose of […]; format: functional, organism-based
[19] = test system: Rattus norvegicus; experiment: In vivo increase of plasma insulin in normal rats at a hypoglycemic dose of […].; format: functional, organism-based
[20] = test system: Rattus norvegicus; experiment: Percent change in blood glucose in normal rats at a hypoglycemic dose of 0.024 mmol/kg against control; format: functional; in short: as §2
[21] = test system: Rattus norvegicus; experiment: […] in normal rats at a hypoglycemic dose of 0.60 mmol/kg; format: functional
[22] = test system: Rattus norvegicus; experiment: Percent change in blood glucose in normal rats at a hypoglycemic dose of 0.60 mmol/kg against control; format: functional; in short: as §2
[23] = test system: Rattus norvegicus; experiment: Percent change in plasma insulin in normal rats at a hypoglycemic dose of 0.60 mmol/kg against control; format: functional
[24] = test system: Rattus norvegicus; experiment: In vivo increase of plasma insulin in normal rats at a hypoglycemic dose of 0.60 mmol/kg; format: functional, organism-based
[25] = test system: Rattus norvegicus; experiment: […] in normal rats at a hypoglycemic dose of 0.18 mmol/kg.; format: functional
[26] = test system: Rattus norvegicus; experiment: In vivo increase of plasma insulin in normal rats at a hypoglycemic dose of 0.18 mmol/kg; format: functional, organism-based
[27] = test system: Rattus norvegicus; experiment: Percent change in blood glucose in normal rats at a hypoglycemic dose of 2.0 mmol/kg. against control; format: functional; in short: as §2
[28] = test system: Rattus norvegicus; experiment: […] in normal rats at a hypoglycemic dose of 2.0 mmol/kg; format: functional
[29] = test system: Rattus norvegicus; experiment: In vivo increase of plasma insulin in normal rats at a hypoglycemic dose of 2.0 mmol/kg; format: functional, organism-based
[30] = test system: Rattus norvegicus; experiment: […] in normal rats at a hypoglycemic dose of 0.028 mmol/kg.; format: functional
[31] = test system: Rattus norvegicus; experiment: […] in normal rats at a hypoglycemic dose of 0.0084 mmol/kg; format: functional
[32] = organism: Rattus norvegicus; experiment: Percent change in blood glucose against control; format: functional; in short: as §2
[33] = organism: Rattus norvegicus; experiment: Percent change in plasma insulin against control; format: functional
[34] = test system: Rattus norvegicus; experiment: In vivo increase of plasma insulin in normal rats at a hypoglycemic dose of 0.0084 […]; format: functional, organism-based
[35] = test system: Rattus norvegicus; experiment: In vivo increase of plasma insulin in normal rats at a hypoglycemic dose of 0.028 […]; format: functional, organism-based
[36] = test system: Rattus norvegicus; experiment: Percent change in plasma insulin in normal rats at a hypoglycemic dose of 0.0084 mmol/kg against control

CCCCNC(=O)NS(=O)(=O)c1ccc(C)cc1 [TOLBUTAMIDE]
Insulin release [1]: 0.95 | Insulin release [2]: 1.81 | Insulin release [3]: 4.33 | Insulin release [4]: 4.23 | IC50 [5]: > 500 µM | Plasma insulin [6]: 278 pM l-1 | Blood glucose [7]: 3.86 mmol/L

CCCC(=O)NCCc1ccc(S(=O)(=O)N2CCN(C3CCCCC3)C2=N)cc1
Insulin release [1]: 1.02 | Insulin release [2]: 1.84 | Insulin release [8]: 2.18 | Insulin release [9]: 2.51 | Insulin release [10]: 3.06 | Blood glucose [11]: 3.62 mM | Blood glucose [12]: 3.63 mM | Change [13]: -38% | Change [14]: -17% | Change [15]: 12% | Blood glucose [16]: 4.86 mM | IC50 [5]: 71 µM | Plasma insulin [17]: 108 pM l-1 | Plasma insulin [18]: 396 pM l-1 | Plasma insulin [19]: 310 pM l-1 | Change [20]: -38%

N=C1N(C2CCCCC2)CCN1S(=O)(=O)c1ccc(N)cc1
Insulin release [1]: 1.01 | Insulin release [2]: 1.22 | Insulin release [8]: 1.74 | Insulin release [3]: 3.21 | Insulin release [4]: 3.21 | Blood glucose [21]: 4.66 mM | Change [22]: -21% | Change [23]: 42% | IC50 [5]: 180 µM | Plasma insulin [24]: 136 pM l-1

COc1cccc(C(=O)NCCc2ccc(S(=O)(=O)N3CCN(C4CCCCC4)C3=N)cc2)c1
Insulin release [1]: 0.98 | Insulin release [2]: 2.08 | Insulin release [8]: 2.24 | Insulin release [3]: 3.13 | Insulin release [10]: 3.66 | IC50 [5]: 20 µM | Blood glucose [25]: 3.08 mM | Plasma insulin [26]: 285 pM l-1

N=C(N)NC(=N)NCCc1ccccc1 [PHENFORMIN]
Change [27]: -10% and -6% | IC50 [5]: 180 µM | Blood glucose [28]: 5.52 mM | Plasma insulin [29]: 86.1 pM l-1

C/C=C/C(=O)NCCc1ccc(S(=O)(=O)N2CCN(C3CCCCC3)C2=N)cc1
Insulin release [1]: 1.88 | Insulin release [2]: 2.73 | Insulin release [10]: 1.82 | Blood glucose [30]: 3.42 mM | Blood glucose [31]: 4.04 mM | Change [32]: -31% and -42% | Change [33]: 397% | IC50 [5]: 180 µM | Plasma insulin [34]: 163 pM l-1 | Plasma insulin [35]: 476 pM l-1 | Change [36]: 71%
